Values after ≈ are worked out from the molar mass of the structure shown.
Columns and labels:
Escherichia coli [1] = assay: Antimicrobial activity against Escherichia coli ATCC 8739 assessed as inhibition of microbial growth incubated for 24 hrs; assay type: functional; details: ATCC 8739, 24 h
Summary of the method: (§1)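 Broth microdilution. Strains grown overnight on TSA at 37°C, suspended to 10⁸ CFU/mL in Tryptone-Sel, then diluted to 10⁶ CFU/mL in double-strength Mueller-Hinton broth. Two-fold serial dilutions in sterile water (pH 7.4–7.7) mixed 1:1 with inoculum. Incubation 24 h at 37°C. MIC is the lowest concentration inhibiting growth. Duplicate wells, three independent experiments.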

Escherichia coli [2] = assay: Antimicrobial activity against Escherichia coli ATCC 8739 assessed as inhibition of microbial growth measured after 8 passes in presence of sublethal compound concentration concentrations; assay type: functional
Bacillus subtilis [3] = assay: Antimicrobial activity against Bacillus subtilis ATCC 6633 assessed as inhibition of microbial growth incubated for 24 hrs; assay type: functional; details: ATCC 6633, 24 h; summary of the method: as §1
Staphylococcus aureus [4] = assay: Antimicrobial activity against Staphylococcus aureus ATCC 6538 assessed as inhibition of microbial growth incubated for 24 hrs; assay type: functional; details: ATCC 6538, 24 h; summary of the method: as §1
Enterococcus faecalis [5] = assay: Antimicrobial activity against Enterococcus faecalis ATCC 29121 assessed as inhibition of microbial growth incubated for 24 hrs; assay type: functional; details: ATCC 29121, 24 h; summary of the method: as §1
Pseudomonas aeruginosa [6] = assay: Antimicrobial activity against Pseudomonas aeruginosa ATCC 9027 assessed as inhibition of microbial growth incubated for 24 hrs; assay type: functional; details: ATCC 9027, 24 h; summary of the method: as §1
Candida albicans [7] = assay: Antimicrobial activity against Candida albicans ATCC 10231 assessed as inhibition of microbial growth incubated for 48 hrs; assay type: functional; details: ATCC 10231, 48 h
Summary of the method: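 C. albicans grown 48 h on Sabouraud at 20–25°C, suspended to 10⁸ CFU/mL, then diluted to 10⁶ CFU/mL in double-strength Mueller-Hinton broth. Two-fold serial dilutions in water (pH 7.4–7.7) mixed 1:1 with inoculum. Incubation 48 h at 25°C. MIC is the lowest concentration inhibiting growth. Duplicate wells, three independent experiments.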

[8] = Hemolytic activity in human RBC assessed as induction of hemolysis incubated for 1 hr; assay type: cell-based, Erythrocyte; details: red blood cells (erythrocytes), read-out: HD50
Summary of the method: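 Human RBCs washed in PBS and used at 5% packed cell volume, mixed 1:1 with two-fold serial dilutions in PBS (pH 7.4–7.7). Incubation 1 h at 37°C, then centrifugation at 1500g for 10 min at 5°C. Supernatant absorbance read at 490 nm against PBS (0%) and 1% SDS/Tris (100%) controls. HC50 from three independent experiments, double duplicate.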

Bacillus subtilis [9] = assay: Microbicidal activity against Bacillus subtilis ATCC 6633 assessed as inhibition of colony growth incubated for 24 hrs followed by replating and further incubated for 24 hrs; assay type: functional; details: ATCC 6633, 24 h
Staphylococcus aureus [10] = assay: Microbicidal activity against Staphylococcus aureus ATCC 6538 assessed as inhibition of colony growth incubated for 24 hrs followed by replating and further incubated for 24 hrs; assay type: functional; details: ATCC 6538, 24 h
Enterococcus faecalis [11] = assay: Microbicidal activity against Enterococcus faecalis ATCC 29121 assessed as inhibition of colony growth incubated for 24 hrs followed by replating and further incubated for 24 hrs; assay type: functional; details: ATCC 29121, 24 h
Escherichia coli [12] = assay: Microbicidal activity against Escherichia coli ATCC 8739 assessed as inhibition of colony growth incubated for 24 hrs followed by replating and further incubated for 24 hrs; assay type: functional; details: ATCC 8739, 24 h
Pseudomonas aeruginosa [13] = assay: Microbicidal activity against Pseudomonas aeruginosa ATCC 9027 assessed as inhibition of colony growth incubated for 24 hrs followed by replating and further incubated for 24 hrs; assay type: functional; details: ATCC 9027, 24 h
Candida albicans [14] = assay: Microbicidal activity against Candida albicans ATCC 10231 assessed as inhibition of colony growth incubated for 48 hrs followed by replating and further incubated for 48 hrs; assay type: functional; details: ATCC 10231, 48 h

CO/N=C(\C(=O)N[C@@H]1C(=O)N2C(C(=O)O)=C(COC(C)=O)CS[C@H]12)c1csc(N)n1 [CEFOTAXIME]
MIC (Escherichia coli [1]): < 0.05 mg/L | MIC (Escherichia coli [2]): 0.8 mg/L

CC(=O)N[C@@H](CCCCN)c1nc(C)sc1C(=O)N[C@@H](C)c1nc(CCCCN)sc1C(=O)N[C@@H](C)c1nc(C)sc1C(=O)N[C@@H](CCCCN)c1nc(C)sc1C(=O)N[C@@H](C)c1nc(CCCCN)sc1C(=O)N[C@@H](C)c1nc(C)sc1C(N)=O
MIC (Bacillus subtilis [3]): 30 µM | MIC (Staphylococcus aureus [4]): > 150 µM | MIC (Enterococcus faecalis [5]): > 150 µM | MIC (Escherichia coli [1]): > 150 µM | MIC (Pseudomonas aeruginosa [6]): > 150 µM | MIC (Candida albicans [7]): 62.5 µM | HC50 at 1 h [8]: > 100 µM | MBC (Bacillus subtilis [9]): 30 µM (≈ 38.9 µg/mL) | MBC (Staphylococcus aureus [10]): > 150 µM | MBC (Enterococcus faecalis [11]): > 150 µM | MBC (Escherichia coli [12]): > 150 µM | MBC (Pseudomonas aeruginosa [13]): > 150 µM | MBC (Candida albicans [14]): 130 µM (≈ 169 µg/mL)

CC(=O)N[C@@H](CCCNC(=N)N)c1nc(C)sc1C(=O)N[C@@H](C)c1nc(CCCNC(=N)N)sc1C(=O)N[C@@H](C)c1nc(C)sc1C(=O)N[C@@H](CCCNC(=N)N)c1nc(C)sc1C(=O)N[C@@H](C)c1nc(CCCNC(=N)N)sc1C(=O)N[C@@H](C)c1nc(C)sc1C(=O)N[C@@H](CCCNC(=N)N)c1nc(C)sc1C(=O)N[C@@H](C)c1nc(CCCNC(=N)N)sc1C(=O)N[C@@H](C)c1nc(C)sc1C(N)=O
MIC (Bacillus subtilis [3]): 0.5 µM | MIC (Staphylococcus aureus [4]): 14.6 µM | MIC (Enterococcus faecalis [5]): 100 µM | MIC (Escherichia coli [1]): 0.8 µM | MIC (Pseudomonas aeruginosa [6]): 54 µM | MIC (Candida albicans [7]): 9.4 µM | HC50 at 1 h [8]: > 100 µM | MBC (Bacillus subtilis [9]): 0.5 µM (≈ 1.04 µg/mL) | MBC (Staphylococcus aureus [10]): 16.5 µM (≈ 34.4 µg/mL) | MBC (Enterococcus faecalis [11]): > 100 µM | MBC (Escherichia coli [12]): 0.8 µM (≈ 1.67 µg/mL) | MBC (Pseudomonas aeruginosa [13]): 100 µM (≈ 208 µg/mL) | MBC (Candida albicans [14]): 12.5 µM (≈ 26 µg/mL)

From ChEMBL document CHEMBL4619808, “Tailoring the Physicochemical Properties of Antimicrobial Peptides onto a Thiazole-Based γ-Peptide Foldamer” (J Med Chem, 2020)
